# Data from article PMC3684024 (Science translational medicine, 2013).
# Columns and labels:
# [1] = test system: EAE; conditions: cited from earlier work
# [2] = test system: animal models of stroke, cardiac and retinal ischemia-reperfusion injury; conditions: cited from earlier work
# [3] = test system: insulin fibril formation; experiment: Inhibition of insulin amyloid fibril formation; format: biochemical, bovine; conditions: ThT fluorescence ex 440 nm, em 485 nm (fig. S2)
# Outline: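 Fibril formation is tracked in the DTT-reduced insulin chaperone reaction: bovine insulin in NaCl/Tris pH 7.4 at 37°C, with or without test peptide fibrils. Thioflavin T is added from a 10 µM solution and fluorescence is read at 485 nm with excitation at 440 nm on a microplate reader.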
# [4] = test system: plasma proteins; conditions: ref [13], cited from earlier work
# [5] = molecular target: bovine insulin (beta chain) aggregation (Bos taurus, UniProt P01317); experiment: Chaperone assay: inhibition of DTT induced insulin aggregation; format: biochemical
# Outline: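 Bovine insulin (150 µg) in 100 mM NaCl, 20 mM Tris pH 7.4, with or without varying peptide or protein concentrations, at 37°C; some runs at pH 5. Reduction is started at time zero with DTT (100 mM stock). Aggregation is followed as absorbance at 360 nm over 20 min. In time-of-addition runs, small heat shock protein or fibrils are added 3, 10 or 16 min after DTT, with a buffer-only addition as dilution control.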
# [6] = ref [12]; cited from earlier work
# Chain of bovine insulin (beta chain) aggregation (P01317 25-54 limits assumed): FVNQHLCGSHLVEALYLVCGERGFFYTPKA
substance,measurement,setting,value
Aβ 1–40: peptide from amyloid β A4,anti-inflammatory effect in EAE,"[1]; ameliorating paralysis and reducing brain inflammation, ref [6]",effective anti-inflammatory agents
HspB5: amyloid forming small heat shock protein,therapeutic effect in stroke model,[2]; ref [3],therapeutic
same,therapeutic effect in cardiac and retinal ischemia-reperfusion injury,"[2]; ref [4], [5]",therapeutic
same,inhibition of insulin fibril formation,[3],effective inhibitors of insulin fibril formation
same,number of ligands precipitated from plasma,[4]; enriched and temperature dependent binding,approximately 70
same,"ligands that are acute phase, complement or coagulation proteins",[4],Greater than 50%
same,therapeutic effect in animal models of multiple sclerosis,[1]; ref [2],therapeutic
same,inhibition of insulin aggregation when given at time 0,[5]; 150 µg HspB5 given at time 0,fully inhibitory dose when given at time 0
same,effect on light scattering when added 3 min after DTT,[5]; 150 µg HspB5 or Tau fibrils added three minutes after dithiothreitol (fig. S3),rapid increase in light scattering
same,effect on light scattering when added at 10 and 16 minutes,[5]; added 10 and 16 minutes after initiation,"increase in light scattering, albeit less of an increase at longer than earlier time points"
same,effect on insulin fibrillization after initiation,"[5]; added after initiation of fibril formation (figs. S3, S4)",can increase the light scattering after initiation of fibril formation
"73–92 of HspB5: linear peptide region within HspB5, residues 73–92 (DRFSVNLDVKHFSPEELKVK; UniProt P02511 73-92, looked up, fragment)",chaperone activity,[6],exhibited chaperone activity
same,reduction of paralysis and histological neuroinflammation in EAE,[1]; ref [12],"therapeutic, reducing paralysis and histological neuroinflammation in EAE"
